Test results reported in ChEMBL document CHEMBL4373711, “Development of 3,5-Dinitrophenyl-Containing 1,2,4-Triazoles and Their Trifluoromethyl Analogues as Highly Efficient Antitubercular Agents Inhibiting Decaprenylphosphoryl-β-d-ribofuranose 2'-Oxidase” (J Med Chem, 2019).
In brackets after ≈: the same amount, converted by molar mass. Activity calls are given as the source filed them. The rule behind the calls is not given here.

Experiments:
Mycobacterium kansasii [1] = assay: Antimycobacterial activity against Mycobacterium kansasii CNCTC My 235/80 after 7 days; format: functional; conditions: CNCTC My 235/80, 168 h
Method in brief: (§1)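 Microdilution in Šula's semisynthetic medium; compounds in DMSO at 32–0.03 µM. Inoculum from 1.0 McFarland suspension diluted 10-4. […] Isoniazid and rifampicin as reference drugs.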

Pseudomonas aeruginosa = assay: Antibacterial activity against Pseudomonas aeruginosa ATCC 27853 CCM 3955 at highest concentration measured after 24 to 48 hrs by alamar blue dye based broth microdilution assay; format: functional, organism-based
Mycobacterium kansasii [2] = assay: Antimycobacterial activity against Mycobacterium kansasii CNCTC My 235/80 after 21 days; format: functional; conditions: CNCTC My 235/80, 504 h; method in brief: as §1
Staphylococcus aureus [3] = assay: Antibacterial activity against methicillin-resistant Staphylococcus aureus subsp. aureus ATCC 43300 CCM 4750 at highest concentration measured after 24 to 48 hrs by alamar blue dye based broth microdilution assay; format: functional, organism-based
Mycobacterium avium [4] = assay: Antimycobacterial activity against Mycobacterium avium CNCTC My 330/88 after 14 days; format: functional; conditions: CNCTC My 330/88, 336 h
Method in brief: (§2)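 M. avium was tested by microdilution in Šula's semisynthetic medium, with compounds dissolved in DMSO and serially diluted from 1000 down to 1. Inoculum was a 1.0 McFarland suspension diluted 10-5. Plates were incubated at 37 °C and read at 14 and 21 days. […] Isoniazid and rifampicin served as standards.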

Pichia kudriavzevii = assay: Antifungal activity against Candida krusei ATCC 6258 CCM8271 at highest concentration measured after 24 to 48 hrs by alamar blue dye based broth microdilution assay; format: functional, organism-based
Enterococcus faecalis = assay: Antibacterial activity against Enterococcus faecalis ATCC 29212 CCM 4224 at highest concentration measured after 24 to 48 hrs by alamar blue dye based broth microdilution assay; format: functional, organism-based
Escherichia coli = assay: Antibacterial activity against Escherichia coli ATCC 25922 CCM 3954 at highest concentration measured after 24 to 48 hrs by alamar blue dye based broth microdilution assay; format: functional, organism-based
[5] = Cytotoxicity against human HepG2 cells assessed as cell viability at 30 uM after 48 hrs by CellTiter 96 aqueous one solution assay relative to control; format: cell-based; conditions: read-out: Activity
Method in brief: (§3)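 HepG2 (DMEM, 10% FBS, 1 mM pyruvate) or A431 (DMEM, 10% FBS) seeded 10,000 cells/well, 24 h at 37 °C, 5% CO2, then 30 µM compound for 48 h. MTS reagent 60 min, absorbance 490 nm, background subtracted; 0.1% DMSO vehicle = 100%, 10% SDS = 0% viability.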

Mycobacterium kansasii [6] = assay: Antimycobacterial activity against Mycobacterium kansasii 6509/96 after 21 days; format: functional; conditions: 6509/96, 504 h; method in brief: as §1
[7] = system: Staphylococcus epidermidis; assay: Antibacterial activity against Staphylococcus epidermidis at highest concentration measured after 24 to 48 hrs by alamar blue dye based broth microdilution assay; format: functional, organism-based
Serratia marcescens = assay: Antibacterial activity against Serratia marcescens at highest concentration measured after 24 to 48 hrs by alamar blue dye based broth microdilution assay; format: functional, organism-based
Mycobacterium kansasii [8] = assay: Antimycobacterial activity against Mycobacterium kansasii CNCTC My 235/80 after 14 days; format: functional; conditions: CNCTC My 235/80, 336 h; method in brief: as §1
Candida tropicalis = assay: Antifungal activity against Candida tropicalis ATCC 750 CCM 8264 at highest concentration measured after 24 to 48 hrs by alamar blue dye based broth microdilution assay; format: functional, organism-based
Candida albicans = assay: Antifungal activity against Candida albicans ATCC 24433 CCM 8320 at highest concentration measured after 24 to 48 hrs by alamar blue dye based broth microdilution assay; format: functional, organism-based
[9] = Cytotoxicity against human A431 cells assessed as cell viability at 30 uM after 48 hrs by CellTiter 96 aqueous one solution assay relative to control; format: cell-based, A-431; conditions: read-out: Activity; method in brief: as §3
Mycobacterium kansasii [10] = assay: Antimycobacterial activity against Mycobacterium kansasii 6509/96 after 7 days; format: functional; conditions: 6509/96, 168 h; method in brief: as §1
Aspergillus fumigatus = assay: Antifungal activity against Aspergillus fumigatus ATCC 204305 at highest concentration measured after 24 to 48 hrs by alamar blue dye based broth microdilution assay; format: functional, organism-based
Lichtheimia corymbifera = assay: Antifungal activity against Lichtheimia corymbifera CCM 8077 at highest concentration measured after 24 to 48 hrs by alamar blue dye based broth microdilution assay; format: functional, organism-based
[11] = system: Mycobacterium tuberculosis; assay: Antimycobacterial activity against XDR Mycobacterium tuberculosis Praha 131 after 14 days; format: functional; conditions: Praha 131, 336 h
Method in brief: (§4)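 M. tuberculosis strains (H37Rv and clinical MDR/XDR isolates) tested by microdilution in Šula's semisynthetic medium. Compounds were dissolved in DMSO and tested at 32 to 0.03 µM in twofold steps. Inoculum was a 1.0 McFarland suspension diluted 10-3. Plates were incubated at 37 °C and read at 14 and 21 days.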

[12] = system: Mycobacterium tuberculosis; assay: Antimycobacterial activity against Mycobacterium tuberculosis H37Rv CNCTC My 331/88 after 14 days; format: functional; conditions: H37Rv CNCTC My 331/88, 336 h; method in brief: as §4
Candida parapsilosis = assay: Antifungal activity against Candida parapsilosis ATCC 22019 CCM 8260 at highest concentration measured after 24 to 48 hrs by alamar blue dye based broth microdilution assay; format: functional, organism-based
Mycobacterium avium [13] = assay: Antimycobacterial activity against Mycobacterium avium CNCTC My 330/88 after 21 days; format: functional; conditions: CNCTC My 330/88, 504 h; method in brief: as §2
[14] = system: Mycobacterium tuberculosis; assay: Antimycobacterial activity against Mycobacterium tuberculosis H37Rv CNCTC My 331/88 after 21 days; format: functional; conditions: H37Rv CNCTC My 331/88, 504 h; method in brief: as §4
Staphylococcus aureus [15] = assay: Antibacterial activity against Staphylococcus aureus subsp. aureus ATCC 29213 CCM 4223 at highest concentration measured after 24 to 48 hrs by alamar blue dye based broth microdilution assay; format: functional, organism-based
HepG2 = assay: Cytotoxicity against human HepG2 cells assessed as reduction in cell viability after 48 hrs by CellTiter 96 aqueous one solution assay; format: cell-based; conditions: HepG2, 48 h
Aspergillus flavus = assay: Antifungal activity against Aspergillus flavus CCM 8363 at highest concentration measured after 24 to 48 hrs by alamar blue dye based broth microdilution assay; format: functional, organism-based
Klebsiella pneumoniae = assay: Antibacterial activity against Klebsiella pneumoniae at highest concentration measured after 24 to 48 hrs by alamar blue dye based broth microdilution assay; format: functional, organism-based
[16] = system: Mycobacterium tuberculosis; assay: Antimycobacterial activity against XDR Mycobacterium tuberculosis Praha 131 after 21 days; format: functional; conditions: Praha 131, 504 h; method in brief: as §4
[17] = system: Trichophyton interdigitale; assay: Antifungal activity against Trichophyton interdigitale ATCC 9533 CCM 8377 at highest concentration measured after 72 to 120 hrs by alamar blue dye based broth microdilution assay; format: functional
Mycobacterium kansasii [18] = assay: Antimycobacterial activity against Mycobacterium kansasii 6509/96 after 14 days; format: functional; conditions: 6509/96, 336 h; method in brief: as §1
A-431 = assay: Cytotoxicity against human A431 cells assessed as reduction in cell viability after 48 hrs by CellTiter 96 aqueous one solution assay; format: cell-based; conditions: A-431, 48 h

Row | SMILES | MIC99 (Mycobacterium kansasii [1]) [µM] | Activity (Pseudomonas aeruginosa) | MIC99 (Mycobacterium kansasii [2]) [µM] | Activity (Staphylococcus aureus [3]) | MIC99 (Mycobacterium avium [4]) [µM] | Activity (Pichia kudriavzevii) | Activity (Enterococcus faecalis) | viability at 48 h, 30 µM [5] [%] | MIC99 (Mycobacterium kansasii [6]) [µM] | MIC99 (Mycobacterium kansasii [8]) [µM] | viability at 48 h, 30 µM [9] [%] | MIC99 (Mycobacterium kansasii [10]) [µM] | MIC99 [11] [µM] | MIC99 [12] [µM] | MIC99 (Mycobacterium avium [13]) [µM] | MIC99 [14] [µM] | IC50 (HepG2) [µM] | MIC99 [16] [µM] | MIC99 (Mycobacterium kansasii [18]) [µM] | IC50 (A-431) [µM] | also measured
1 | CCCCCCCCSc1nnc(-c2cc([N+](=O)[O-])cc([N+](=O)[O-])c2)n1Cc1ccccc1 | 0.06 (≈ 0.0282 µg/mL) | inactive | 0.125 (≈ 0.0587 µg/mL) | inactive | 250 (≈ 117 µg/mL) | inactive | inactive | 99 | 0.125 (≈ 0.0587 µg/mL) | 0.06 (≈ 0.0282 µg/mL) | 131 | 0.06 (≈ 0.0282 µg/mL) | 0.125 (≈ 0.0587 µg/mL) | 0.06 (≈ 0.0282 µg/mL) | 250 (≈ 117 µg/mL) | 0.125 (≈ 0.0587 µg/mL) | > 30 | 0.25 (≈ 0.117 µg/mL) | 0.06 (≈ 0.0282 µg/mL) | > 30 | Activity (Escherichia coli): inactive; Activity [7]: inactive; Activity (Serratia marcescens): inactive; Activity (Candida tropicalis): inactive; Activity (Candida albicans): inactive; Activity (Aspergillus fumigatus): inactive; Activity (Lichtheimia corymbifera): inactive; Activity (Candida parapsilosis): inactive; Activity (Staphylococcus aureus [15]): inactive; Activity (Aspergillus flavus): inactive; Activity (Klebsiella pneumoniae): inactive; Activity [17]: inactive
2 | Cn1c(SCc2ccc(Cl)c(Cl)c2)nnc1-c1cc([N+](=O)[O-])cc([N+](=O)[O-])c1 | 0.125 (≈ 0.055 µg/mL) | inactive | 0.5 (≈ 0.22 µg/mL) | inactive | > 500 | inactive | inactive | 110 | 0.125 (≈ 0.055 µg/mL) | 0.25 (≈ 0.11 µg/mL) | 92 | 0.06 (≈ 0.0264 µg/mL) | 0.06 (≈ 0.0264 µg/mL) | 0.06 (≈ 0.0264 µg/mL) | > 500 | 0.06 (≈ 0.0264 µg/mL) | > 30 | 0.06 (≈ 0.0264 µg/mL) | 0.125 (≈ 0.055 µg/mL) | > 30 | Activity (Escherichia coli): inactive; Activity [7]: inactive; Activity (Serratia marcescens): inactive; Activity (Candida tropicalis): inactive; Activity (Candida albicans): inactive; Activity (Aspergillus fumigatus): inactive; Activity (Lichtheimia corymbifera): inactive; Activity (Candida parapsilosis): inactive; Activity (Staphylococcus aureus [15]): inactive; Activity (Aspergillus flavus): inactive; Activity (Klebsiella pneumoniae): inactive; Activity [17]: inactive
3 | O=[N+]([O-])c1cc(CSc2nnc(-c3ccc(Br)cc3)n2Cc2ccccc2)cc([N+](=O)[O-])c1 | 1 (≈ 0.526 µg/mL) | inactive | 4 (≈ 2.11 µg/mL) | inactive | 250 (≈ 132 µg/mL) | inactive | inactive | 173 | 4 (≈ 2.11 µg/mL) | 2 (≈ 1.05 µg/mL) | 93 | 2 (≈ 1.05 µg/mL) | 4 (≈ 2.11 µg/mL) | 2 (≈ 1.05 µg/mL) | 250 (≈ 132 µg/mL) | 4 (≈ 2.11 µg/mL) | > 30 | 4 (≈ 2.11 µg/mL) | 4 (≈ 2.11 µg/mL) | > 30 | Activity (Escherichia coli): inactive; Activity [7]: inactive; Activity (Serratia marcescens): inactive; Activity (Candida tropicalis): inactive; Activity (Candida albicans): inactive; Activity (Aspergillus fumigatus): inactive; Activity (Lichtheimia corymbifera): inactive; Activity (Candida parapsilosis): inactive; Activity (Staphylococcus aureus [15]): inactive; Activity (Aspergillus flavus): inactive; Activity (Klebsiella pneumoniae): inactive; Activity [17]: inactive
4 | O=[N+]([O-])c1cc(CSc2nnc(C3CCCCC3)n2Cc2ccccc2)cc(C(F)(F)F)c1 | 16 (≈ 7.62 µg/mL) |  | 16 (≈ 7.62 µg/mL) |  | 250 (≈ 119 µg/mL) |  |  | 79 | 32 (≈ 15.2 µg/mL) | 16 (≈ 7.62 µg/mL) | 67 | 16 (≈ 7.62 µg/mL) | 16 (≈ 7.62 µg/mL) | 16 (≈ 7.62 µg/mL) | 250 (≈ 119 µg/mL) | 16 (≈ 7.62 µg/mL) | > 30 | 16 (≈ 7.62 µg/mL) | 16 (≈ 7.62 µg/mL) | > 30 | 
5 | CO[C@H]1/C=C/O[C@@]2(C)Oc3c(C)c(O)c4c(O)c(c(/C=N/N5CCN(C)CC5)c(O)c4c3C2=O)NC(=O)/C(C)=C\C=C\[C@H](C)[C@H](O)[C@@H](C)[C@@H](O)[C@@H](C)[C@H](OC(C)=O)[C@@H]1C [RIFAMPIN] | 0.125 (≈ 0.103 µg/mL) |  | 0.25 (≈ 0.206 µg/mL) |  | 32 (≈ 26.3 µg/mL) |  |  |  | 0.25 (≈ 0.206 µg/mL) | 0.25 (≈ 0.206 µg/mL) |  | 0.125 (≈ 0.103 µg/mL) | > 8 | 0.25 (≈ 0.206 µg/mL) | 62 (≈ 51 µg/mL) | 0.25 (≈ 0.206 µg/mL) |  |  | 0.25 (≈ 0.206 µg/mL) |  | 
